GPR7 antagonist: human neuropeptides B/W receptor 1 antagonism | GPR7-expressing cells, fluorescence antagonist assay | inhibition, % at 4.4 µM | hit rate 1.1% among 290,000 | AID 1861; in the data active = inhibition above about 16%, passing the limit was not always enough;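 also: cells stimulated with the agonist NPW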
Target sequence (P48145 whole entry, looked up): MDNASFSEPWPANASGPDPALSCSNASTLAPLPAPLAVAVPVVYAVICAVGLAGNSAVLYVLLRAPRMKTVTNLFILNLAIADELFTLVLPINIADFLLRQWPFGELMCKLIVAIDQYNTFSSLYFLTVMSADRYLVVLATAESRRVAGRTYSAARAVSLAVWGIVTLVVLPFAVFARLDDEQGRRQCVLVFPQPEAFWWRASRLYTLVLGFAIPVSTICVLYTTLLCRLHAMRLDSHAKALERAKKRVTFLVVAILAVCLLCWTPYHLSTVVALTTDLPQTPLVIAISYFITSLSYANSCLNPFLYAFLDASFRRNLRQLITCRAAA
CHO parental Ca: signal in parental CHO cells, OX1R antagonist counter-screen | parental CHO-K1, ATP-induced calcium, Fluo-8 fluorescence | inhibition, % at 5.6 µM | hit rate 0.63% among 330,000 | AID 463079;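 active = inhibition above that plate's mean sample inhibition plus 3 SD, cut at about 26% in these data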
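material = parental CHO cells | also added = ATP as calcium-mobilizing challenge | dosing = single point at 5.6 µM | detection = intracellular calcium via Fluo-8 no-wash fluorescent dye | read-out = % inhibition | benchmarks = low control ATP plus DMSO, high control DMSO only | repeats = one well per compound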
OX1R antag-1: human HCRTR1 antagonism. hit rate 0.43% among 330,000. O43613. AID 434989. inhibition, % at 5 µM. CHO/OX1R cells, Fluo-8 calcium fluorescence, orexin A;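 active = inhibition above its plate's threshold, mean inhibition of all tested compounds on the plate plus 3 SD, cut at about 37% in these data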
GalR3 antag: antagonists of human GalR3 | O60755 | HEK293 GalR3-CNG cAMP membrane potential fluorescence; galR3 body fused to GalR1 C-terminus | inhibition, % at 3 µM | hit rate 0.44% among 360,000 | AID 651719;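 active = inhibition above the screen-wide average plus 3 SD, cut at about 13% in these data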;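 also: forskolin and galanin both at EC90 stimulate the cells; cAMP rise reported by CNG channel membrane potential dye signal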
Target sequence (O60755 1-299 limits assumed): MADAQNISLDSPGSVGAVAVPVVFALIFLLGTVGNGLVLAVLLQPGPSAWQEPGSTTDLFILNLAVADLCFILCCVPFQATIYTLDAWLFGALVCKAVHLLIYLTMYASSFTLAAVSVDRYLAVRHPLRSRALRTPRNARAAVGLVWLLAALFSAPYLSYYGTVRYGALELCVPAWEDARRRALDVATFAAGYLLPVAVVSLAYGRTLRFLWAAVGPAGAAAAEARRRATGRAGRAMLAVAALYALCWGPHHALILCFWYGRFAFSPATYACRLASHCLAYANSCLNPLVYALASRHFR
OX1R antag-2: blocks the human orexin 1 receptor. O43613. OX1R-expressing cells, FRET antagonist read-out. inhibition, % at 6.6 µM. hit rate 1.8% among 330,000; in the data active = inhibition mostly above about 38%, no sharp cut-off; inactive = mostly below about 40%
OX1R Fluo8 conf: confirmation of human orexin 1 receptor antagonists | inhibition, % at 5 µM | CHO/OX1R cells, orexin A calcium Fluo-8 fluorescence | hit rate 38% among 1,100 | shares compounds with OX1R antag-1; in the data active = inhibition above about 29%
CHO Ca counter: signal in parental CHO cells, OX1R antagonist counter-screen | shares compounds with OX1R antag-1 | parental CHO-K1, ATP-induced calcium, Fluo-8 fluorescence | hit rate 9.3% among 1,100 | inhibition, % at 5.6 µM | AID 492965;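 active = inhibition above a per-plate limit, the mean inhibition of that plate's test compounds plus 3 SD, cut at about 25% in these data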
OX1R HTRF conf: confirmation of human orexin 1 receptor antagonists, HTRF format; inhibition, % at 6.6 µM; OX1R-expressing cells, HTRF antagonist assay; shares compounds with OX1R antag-2; hit rate 49% among 1,800; in the data active = inhibition above about 55%;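 also: CHO cells expressing OX1R stimulated with orexin A at about EC80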
CHO-K1 HTRF: counter-screen for OX1R antagonists: effect in parental CHO-K1 cells | shares compounds with OX1R antag-2 | HTRF counterscreen | inhibition, % at 6.6 µM | hit rate 48% among 1,800 | AID 493232; in the data active = inhibition above about 17%
GalR3 conf: GalR3 (human) antagonism, confirmation; shares compounds with GalR3 antag; HEK293 GalR3 CNG cAMP biosensor, membrane potential fluorescence; galR3 fused to GalR1 carboxy tail; challenged with forskolin and galanin at EC90; inhibition, % at 3 µM; hit rate 59% among 1,600; AID 652245;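 active = inhibition above the primary screen's cutoff, the mean inhibition of all screened compounds plus 3 SD, cut at about 13% in these data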
HEK-CNG parental: acts as nonspecific agonist in parental HEK-CNG cells. activation, % at 3 µM. HEK293-CNG parental cells, cAMP membrane potential fluorescence; normalised: DMSO wells 0%, forskolin wells 100%. shares compounds with GalR3 antag. hit rate 10% among 1,600; in the data active = activation above about 1.3%
Hits are given with their value; . = inactive; / = not tested or not shown. Sampled rows, rich in hits. Any-hit rate of the full collection: about 3.1%.

SMILES	GPR7 antagonist	CHO parental Ca	OX1R antag-1	GalR3 antag	OX1R antag-2	OX1R Fluo8 conf	CHO Ca counter	OX1R HTRF conf	CHO-K1 HTRF	others
COc1ccc(CNC(=O)c2nn(-c3ccccc3)cc2OC)cc1	.	.	.	.	.	/	/	/	/
CCCCOc1ccc(S(=O)(=O)N2CCCCCC2)cc1	.	.	.	.	.	.	.	/	/
CCCCCCCn1c2c(c(=N)c3ccccc31)CCC2	53	.	.	42	.	.	38	/	/	GalR3 conf=58;HEK-CNG parental=7.3
O=C(COc1ccc2ccc(=O)oc2c1)Nc1cccc(S(=O)(=O)N2CCCCC2)c1	/	.	.	.	.	.	.	/	/
Cc1ccsc1C(=O)OCC(=O)N(Cc1ccccc1)C(C)C	/	.	40	.	76	.	.	68	.
COc1ccc(/C=N/N2C(=O)c3ccccc3C2=O)cc1	.	.	.	.	.	/	/	/	/
Cc1ccc(S(=O)(=O)N(CCCO)CC(O)CON=C2c3ccccc3-c3ccccc32)cc1 (stereo not drawn)	.	.	42	.	73	.	.	76	.
CN1CCC(NC(=O)Nc2cccc(C(F)(F)F)c2)CC1	.	.	.	.	.	/	/	/	/
COc1cccc2sc3cc(C#CC4(O)CCCCC4)ccc3c(=O)c12	/	.	87	.	80	55	.	87	.
COc1cccc(-n2c(C)nc3c(cnn3-c3ccc(C)cc3)c2=O)c1	.	.	.	.	.	/	/	/	/
CN(C)S(=O)(=O)Oc1cccc(C(=O)Nc2ccccc2Cl)c1	.	.	.	.	.	/	/	/	/
O=C(CCNC(=O)c1ccco1)NCCN1C(=O)S/C(=C\c2ccc(F)cc2)C1=O	/	.	45	.	47	.	.	90	24
COc1ccc(C)cc1NC(=O)C1CCN(S(=O)(=O)c2ccccc2)CC1	.	.	.	.	.	/	/	/	/
Cc1cccc(NC(=O)Nc2ccc(S(N)(=O)=O)cc2)c1	.	.	.	.	.	/	/	/	/
N#CCCn1cc(/C=N/NC(N)=S)c(-c2ccc(-c3ccccc3)cc2)n1	.	.	.	.	.	.	.	/	/
Cc1ccc(N(C)S(=O)(=O)c2cccc(C(=O)NCC(c3cccs3)N3CCOCC3)c2)cc1 (stereo not drawn)	/	.	47	.	78	38	.	94	.
CN(Cc1c(C(=O)N/N=C/c2ccc(O)cc2)nnn1-c1nonc1N)c1ccccc1	.	.	80	.	95	37	.	79	.
CCC(C)[C@H](NS(=O)(=O)c1ccc(F)cc1Br)C(=O)OC (stereo partly drawn)	/	/	/	.	/	/	/	/	/
CN(c1ccccc1)S(=O)(=O)c1cccc(NC(=O)COc2ccccc2)c1	/	.	.	.	.	.	.	/	/
CCSc1ccc([C@@H]2[C@H]3C(=O)N(CC)C(=O)[C@H]3[C@]3(C(=O)OC)CCCCN23)cc1OC	/	.	.	/	84.5	/	/	76.0	.
CC(NCC(=O)Nc1ccccc1C(=O)NC1CC1)c1ccc(F)cc1F (stereo not drawn)	/	.	57	.	68	44	.	87	.
CN(Cc1c(C(=O)N/N=C/c2ccccc2)nnn1-c1nonc1N)c1ccccc1	.	.	58	.	72	36	.	83	.
CN(Cc1cccc(F)c1)C(=O)c1ccccc1Sc1ccccc1C#N	.	.	.	.	.	/	/	/	/
CN(C)S(=O)(=O)c1ccc(-c2csc(N/N=C/c3ccco3)n2)cc1	.	.	.	.	.	70	.	/	/
Cc1ccc(N=Cc2sc(O)c3ccccc23)cc1	.	.	.	.	.	.	.	/	/
SMILES	GPR7 antagonist	CHO parental Ca	OX1R antag-1	GalR3 antag	OX1R antag-2	OX1R Fluo8 conf	CHO Ca counter	OX1R HTRF conf	CHO-K1 HTRF	others
COc1cn(-c2ccccc2)nc1C(=O)Nc1ccc(C)cc1Cl	.	.	.	.	.	.	.	/	/
O=S(=O)(Nc1c(O)ccc2ccccc12)c1ccc(F)cc1	/	.	.	.	.	/	/	/	/
CCn1c(SCC(=O)N2CCCC2)nc2ccccc2c1=O	.	.	34	.	.	.	.	/	/
O=C(O)c1cc(NC(=O)c2ccc([N+](=O)[O-])cc2)cc(NC(=O)c2ccc([N+](=O)[O-])cc2)c1	.	.	.	.	.	/	/	/	/
COc1ccc([N+](=O)[O-])c2c(=O)ccoc12	.	.	.	.	.	/	/	/	/
CC(C)(C)C(=O)Nc1sc2c(c1-c1nc3ccccc3[nH]1)CCCC2	.	.	80	.	56	.	.	56	.
CCOc1ccccc1NC(=O)CN(c1nccs1)S(=O)(=O)c1ccc(N)cc1	.	.	.	.	.	30	.	/	/
COCC(=O)Nc1cc(C(=O)NCC(C)C)ccc1Cl	.	.	.	.	.	.	.	/	/
COc1ccc(N=Cc2oc3ccc4ccccc4c3c2O)cc1	.	.	.	.	58	.	.	67	.
Nn1c(-c2cccs2)nc2sc3c(c2c1=O)CCCC3	.	.	45	.	111	.	.	81	.
COc1ccc(CCNc2c(C)c(C)nc3ncnn23)cc1	.	.	45	90	.	.	77	/	/	GalR3 conf=90;HEK-CNG parental=.
COc1ccc(CNC(=O)Cc2nn(C)c(=O)c3ccccc23)cc1	.	.	.	34	.	.	33	/	/	GalR3 conf=29;HEK-CNG parental=.
NNC(=O)c1cc2sccc2s1	.	.	91	.	87	.	.	.	.
Cc1ccc2nc(-c3ccc(NC(=S)NC(=O)C(C)C)cc3)sc2c1	.	.	.	.	.	/	/	/	/
Cn1c(=O)c(=O)n(C)c2cc(S(=O)(=O)CCC(=O)Nc3ccccc3C(F)(F)F)ccc21	/	/	/	.	/	/	/	/	/
Cc1cc(Cl)ccc1NC(=S)NCc1ccc(Cl)cc1	.	.	.	.	.	.	.	/	/
O=S(=O)(NCc1ccccc1)c1ccc(NC(=S)NCc2ccco2)cc1	.	.	.	.	.	40	.	/	/
CCN(CC)c1ccc(C(=C2C=CC(=[N+](CC)CC)C=C2)c2ccc(S(=O)(=O)O)cc2S(=O)(=O)[O-])cc1	/	/	/	.	/	/	/	/	/
O=c1c(/C=C(\O)c2ccccc2)nc2ccccc2n1-c1ccccc1	.	.	61	.	.	.	.	/	/
CSc1nc2ccc3nc(NC(=O)c4cccs4)sc3c2s1	.	.	56	.	81	85	.	95	.
COC(=O)[C@]12C[C@H](CC(=O)NCCCN3CCCC3=O)C(=O)N(Cc3ccc4c(c3)OCO4)C1=C[C@H](COCc1ccccc1)O[C@@H]2C	/	/	/	.	/	/	/	/	/
NC(=O)c1c(NC(=O)c2cc3ccccc3o2)sc2c1CCC2	.	.	.	.	106	.	.	85	.
